EWS-Fli inh – inhibitors of EWS/Fli oncoprotein transcriptional activity; inhibition, % at 12.6 µM; A673 NR0B1-luciferase reporter, viability-normalised; actives 0.67% (n = 350,000);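 active means mean inhibition of at least 50% after viability correction, with every replicate also passing that limit; inconclusive means mean reaches 50% but only one of two replicates passes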;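 further: firefly luciferase signal divided by Alamar Blue viability fluorescence both relative to DMSO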
XiGFP reactiv – reactivates the inactive X chromosome in mouse fibroblasts | activation, % at 7.58 µM | actives 0.055% (n = 360,000) | XiGFP mouse fibroblasts, % GFP-positive cells imaging, 3 d; cells co-treated with 5-aza-dC sensitizer; scaled so ellipticine positive control = 100%;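 active means mean normalized replicate activation at least 10% and every replicate at or above 10%; inconclusive means only one of the two criteria met; inactive means mean below 10% and not all replicates reach 10%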;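 further: 0% = median of on-plate neutral control wells and 100% = ellipticine 6 µM median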
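System: SV40-immortalized XiGFP fibroblast cells, line 68-5-11 / Incubation: 3-day compound exposure, then 15 min fixation at room temperature / Compound: single concentration per compound, delivered by pin transfer / Buffer or medium: DMEM plus 5-aza-dC sensitizer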
TROY NFkB inh – TROY signaling inhibition; Q293 LMP1-TROYcd NF-kB luciferase reporter, 4 h; inhibition, % at 10 µM; actives 0.98% (n = 360,000); AID 1347056;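 active means compounds whose plate-normalised and pattern-corrected inhibition of the luciferase reporter signal at the single screening dose is 50% or more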
LGR2 inh – blocks bursicon-induced cAMP signaling via Drosophila LGR2; HEK293 LGR2, CRE-luciferase, bursicon-stimulated, 4 h; inhibition, % at 9.99 µM; actives 0.35% (n = 380,000); AID 720647;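 active means drop in luminescence signal, shown as inhibition above about 50% in the replicate tests, limit read from the data, passing the limit was not always enough; inconclusive means probably only some replicates passing the limit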;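 further: agonist challenge used bursicon conditioned medium at about half maximal strength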
TWEAK Fn14 block – TWEAK-Fn14 signaling inhibition; inhibition, % at 10 µM; TWEAK-stimulated Fn14 reporter cells, luciferase luminescence, 8 h; actives 2% (n = 360,000); AID 1159606; in the data active means inhibition above about 50%
FN deposition inh – fibronectin deposition inhibition; actives 0.086% (n = 350,000); inhibition, % at 12.6 µM; AH1F fibroblasts, Alexa488-fibronectin deposition fluorescence, overnight;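 active means mean inhibition across replicates of 30% or more, regardless of how many single replicates reach that level; inconclusive means mean under 30% yet at least half of replicates reach 30%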;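 further: positive control wells lacked labelled fibronectin entirely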
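Material: AH1F fibroblasts assembling fluorescent fibronectin matrix; amount: 10000 AH1F cells/well; medium: DMEM, 2% serum; reagent: Alexa488-fibronectin, 24 nM final in well; dosing: single compound dose, delivered by pin transfer; incubation: 1 h adhesion, overnight exposure; detection: fluorescence after three HBSS washes, excitation 485 nm, emission 525 nm; measure: fibronectin deposition inhibition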
* hit, by the source's call; ? = inconclusive; . = no result given. An excerpt weighted towards active compounds, which were near 2.3% of everything screened.

SMILES | EWS-Fli inh | XiGFP reactiv | TROY NFkB inh | LGR2 inh | TWEAK Fn14 block | FN deposition inh
CC1CCC/C=C/C(=O)c2c(O)cc(O)cc2CC(=O)O1 (stereo unspecified) | 45.2 | . | 42.8 | 69.3* | 94.1* | .
C[C@@H]1CCCCO[C@@H](CN(C)S(=O)(=O)c2cn(C)cn2)[C@H](C)CN([C@H](C)CO)C(=O)c2cc(NS(=O)(=O)c3cccs3)ccc2O1 | -9.4 | 0.0 | . | -13.4 | . | .
CCN(CC)CC(C)CNC(=O)CC(C(=O)N1CCc2ccccc21)n1ccnc1 (stereo unspecified) | . | . | 11.6 | 20.5 | 56.0* | 4.4
CC1(C(=O)NCc2ccco2)Cc2c(-c3cccc(C(F)(F)F)c3)ccnc2O1 (stereo unspecified) | 39.0 | 0.1 | 25.5 | 5.3 | 14.8 | -0.4
CCOC(=O)c1sc(Nc2ccccc2Cl)nc1C | -29.1 | . | -51.1 | -108.1 | -39.7 | 3.3
CC(=O)Nc1cccc(Oc2ccc3c(c2)C(=O)N(CCC(=O)O)C3=O)c1 | . | . | . | . | 87.9* | .
CCNC(=S)NNC(=O)c1cc(-c2ccc(OCC)cc2)nc2ccccc12 | 71.2* | . | -3.2 | 89.5* | 52.1* | .
Cc1cccc(/C(N)=N/OC(=O)C23CC4CC(CC(C4)C2)C3)c1 | -9.5 | 0.3 | 60.2* | . | 35.3 | 1.1
CC(NC(=O)c1ccc(N(C)C)cc1)C(c1cccs1)N1CCN(C)CC1 (stereo unspecified) | . | . | 62.4* | . | 44.4 | .
Cc1cc(C(=O)Nc2cccc3c2O[C@@H](CN(C)Cc2ccccc2)[C@H](C)CN([C@@H](C)CO)C3=O)n(C)n1 | -2.7 | -1.2 | . | -6.2 | . | .
CCOc1cccc(C(=O)Nc2ccc(N(CC)CC)cc2)c1 | . | . | -4.5 | . | -21.1 | 30.3*
Cc1ccc(S(=O)(=O)N(C)C[C@@H]2Oc3c(NS(=O)(=O)c4ccc(F)cc4)cccc3C(=O)N([C@@H](C)CO)C[C@@H]2C)cc1 | 3.8 | 0.1 | . | 5.2 | . | .
COc1cccc(S(=O)(=O)N[C@@H]2CC[C@H](CCN)O[C@@H]2CO)c1 | -5.4 | 0.3 | . | -19.2 | . | -8.8
CC=Cc1ccc2n(c1=O)C[C@@H]1[C@@H](CO)[C@H](C(=O)N3CCc4ccccc4C3)N[C@H]21 (mixture of isomers) | 0.4 | 0.4 | . | 15.6 | . | .
S=C(c1ccc2c(c1)OCO2)N1CCN(c2cccc(Cl)c2)CC1 | 59.7* | 0.3 | 15.5 | 13.3 | 28.8 | 1.0
O=C(NC1CCCCC1)[C@H]1[C@H](CO)[C@H]2Cn3c(cccc3=O)[C@@H]1N2CC1CCCC1 | 13.5 | 0.0 | . | -0.5 | . | -0.6
CC(=O)c1cccc(N(C(=O)c2ccco2)C(C(=O)NC2CCCC2)c2cccs2)c1 (stereo unspecified) | 9.5 | 0.4 | 12.3 | 4.8 | 12.3 | 2.2
CCC(=O)Nc1ccc2c(c1)C(=O)N(C)C[C@@H](OC)[C@@H](C)CN(C(=O)NC(C)C)[C@@H](C)CO2 | -2.1 | -0.3 | . | -0.4 | . | 2.0
COc1cc(C(=O)Nc2ccc(C)cc2)c2ccccc2n1 | 54.2* | 0.9 | -5.2 | -3.5 | -8.4 | -8.1
Cc1ccc(S(=O)(=O)N[C@@H]2CC[C@H](CC(=O)NCCN3CCCCC3)O[C@H]2CO)cc1 | -0.2 | 0.4 | . | 8.7 | . | -12.0
C[C@@H]1CN([C@@H](C)CO)C(=O)c2c(c3ccccc3n2C)-c2ccccc2CO[C@@H]1CN(C)S(=O)(=O)c1ccc(C(F)(F)F)cc1 | 8.6 | -1.2 | . | ? | . | 5.6
COC(=O)C1=C(C(=O)OC)[C@@H]2N(Cc3ccccc3)c3ccccc3[C@@]23C[C@@H](C(=O)OC)N(C(=O)NC(C)(C)C)C3=N1 | 0.4 | -0.3 | -6.4 | 14.9 | 1.5 | 0.5
COC(=O)C1=C2CC[C@H](CO)NC(=O)N[C@H](Cc3ccccc3)C(=O)NCc3cn(nn3)C[C@H](Cc3ccccc3)NC(=O)c3oc(c(C(=O)OC)c3C(=O)OC)CC[C@H](CO)NC(=O)N[C@H](Cc3ccccc3)C(=O)NCc3cn(nn3)C[C@H](Cc3ccccc3)NC(=O)C(=C1C(=O)OC)O2 | -3.4 | . | . | . | . | .
C[C@H]1CN(C)C(=O)c2cccc(N(C)C)c2O[C@H]1CN(C)C | . | -0.1 | . | . | . | 4.9
Cc1ccc2c(Cl)cc(Cl)c(O)c2n1 | 6.4 | 0.1 | 35.8 | 11.4 | 100.7* | 1.7
SMILES | EWS-Fli inh | XiGFP reactiv | TROY NFkB inh | LGR2 inh | TWEAK Fn14 block | FN deposition inh
COc1ccc(-c2cc(NC(C)=O)c3ncc(-c4cccc(C(C)=O)c4)n3c2)cc1OC | 10.9 | 0.1 | 62.1* | 10.5 | 4.2 | 2.3
Cn1ncc2c(Nc3cccc(Cl)c3)nc(Nc3cccc(Cl)c3)nc21 | 9.2 | 0.2 | 21.3 | -1.2 | 59.5* | 5.3
CN(C)c1ccc(/C=C/c2c([N+](=O)[O-])c(=O)n(C)c(=O)n2C)cc1 | -10.7 | 0.1 | -0.3 | 13.0 | 23.0 | -1.1
COc1ccc2nc3cc(Cl)ccc3c(Nc3cc(C(C)C)c(O)cc3C)c2c1 | 4.5 | 0.0 | 25.7 | 9.6 | 62.8* | 11.1
Cc1nc2ccc(NC(=O)c3ccc(Cl)c(S(=O)(=O)N(C)c4ccccc4)c3)cc2s1 | . | -0.1 | 56.2* | 7.4 | 95.6* | 3.0
O=C(OCc1ccccc1)N(CCCCN(CCCNCc1ccccc1)C(=O)OCc1ccccc1)CCCNCc1ccccc1 | ? | 0.8 | 33.7 | 3.3 | 102.5* | 14.8
CCNC(=O)C[C@H]1CC[C@H]2[C@@H](COc3ccc(NC(=O)c4ccccc4)cc3C(=O)N2C)O1 | 3.7 | 0.2 | . | -0.8 | . | -9.0
O=C(NCCCN1CCOCC1)c1cc(-c2ccc(Cl)c(Cl)c2)on1 | -12.9 | 0.0 | -16.4 | -6.9 | -14.4 | 4.4
CN(c1ccccc1)S(=O)(=O)c1cccc(NC(=O)c2cc(=O)c3ccccc3o2)c1 | 16.3 | 0.0 | 49.3 | 67.5* | 51.0* | .
COc1ccc2c3c(n(C)c2c1)[C@H](CO)N(C(=O)c1ccncc1)CC31CN(CC2CC2)C1 | -20.6 | 0.0 | . | -6.1 | . | .
O=C(NC1CCCCC1)C(c1ccccc1)N(Cc1ccco1)C(=O)c1csnn1 (stereo unspecified) | 0.6 | 0.1 | 4.3 | 1.0 | 63.6* | -4.4
COc1cc2cc(-c3ccc(O)cc3O)nc(C)c2cc1OC | 26.8 | 0.0 | -57.4 | -9.5 | 7.3 | 16.1
Cc1cc(C(=O)N/N=C2\CC(=O)CC(C)(C)C2)c(C)n1-c1ccccc1 | 3.9 | 0.4 | 53.3* | -1.7 | 22.4 | -1.0
CCC(=O)N1C[C@H](C)[C@@H](OC)CN(C)C(=O)c2cc(NC(=O)CC(F)(F)F)ccc2OC[C@@H]1C | . | 0.2 | . | . | . | -1.5
Cc1cc(N)c2cc(NC(=O)/C=C/c3ccccc3Cl)ccc2n1 | . | . | 81.0* | . | 34.3 | .
O=c1c(Br)c(Br)cnn1-c1ccccc1 | ? | 2.9 | 77.3* | 5.1 | 92.8* | 0.9
CC(C)NC(=O)N(C)C[C@H]1Oc2ccc(NC(=O)c3ccncc3)cc2C(=O)N([C@@H](C)CO)C[C@H]1C | -12.2 | 0.2 | . | 0.1 | . | 2.9
Cc1ccc(S(=O)(=O)N(CCCO)CC(O)CON=C2c3ccccc3-c3ccccc32)cc1 (stereo unspecified) | -11.4 | 0.1 | 33.3 | . | 56.5* | -0.6

Screening results deposited in PubChem BioAssay by several laboratories.
